# Data taken from ChEMBL document CHEMBL4513216, “Probing the Open Global Health Chemical Diversity Library for Multistage-Active Starting Points for Next-Generation Antimalarials” (ACS Infect Dis, 2020).
# Assay: Toxicity liver stage against HepG2, at 10uM
# Format: cell-based
# Set-up: test concentration 10 uM, cell line HepG2-A16-CD81EGFP
# Settings: human, HepG2-A16-CD81EGFP cells; read-out: INHIBITION
# Summary of the method: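 Uninfected HepG2-A16-CD81EGFP cells, 3 × 10^3 per well, 1536-well, plated on prespotted compound at 10 μM final, parasite-free screening media added to match infected plates; puromycin 10 μM positive, DMSO 0.5% negative; run in parallel with 48 h PbLuc assay at 37 °C, 5% CO2; viability by CellTiter-Glo luminescence, normalized to controls.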
row,Structure (SMILES),cytotoxicity at 10 µM [%]
1,CCC(C)CNc1ccc2oc(COC)nc2c1 (configuration not stated),-22.4
2,Cc1nc(CN(C)c2nc3c(cnn3C(C)(C)C)c(=O)[nH]2)cs1,-5.53
3,O=c1ccc2c(n1Cc1cccnc1)CCN(C1CCOC1)CC2 (configuration not stated),9.58
4,CCOCCC(=O)N1Cc2cnc(-c3ccccc3)nc2C1,-6.88
5,CCn1cnnc1CNC(=O)C1CCCN(Cc2cccc(F)c2)C1 (configuration not stated),3.5
6,CC(=O)Nc1ccc(SCC(O)COCc2ccccc2)cc1 (configuration not stated),1.87
7,Nc1nccc(N2C[C@@H](CN3CCCCC3)[C@@H](CO)C2)n1,-2.16
8,Cc1cc(C2CCC2)nc(N(C)Cc2cnccn2)n1,-1.86
9,Cn1cc2c(n1)C(CNC1CCOCC1)OCC2 (configuration not stated),9.31
10,O=C(Cn1nc2ccccc2n1)N1CCCn2cncc2C1,1.87
11,O=C(C1CCCC1)N1CC2(CCCN(C3COC3)C2)Cc2ccccc21 (configuration not stated),9.96
12,CCCc1nc(C(=O)N2CCCn3nc(CCC(=O)O)cc3C2)cs1,-9.84
13,CC(C)C(NC(=O)Nc1ccc(F)cc1)C(=O)N(C)C (configuration not stated),-10.9
14,CSc1ncnc(NCc2ccco2)c1C#N,0.0868
15,CC(C)(O)CCc1ccc(C(=O)N2Cc3cnn(CCO)c3C2)cc1,2.69
16,CN(c1ccccc1C(=O)O)S(=O)(=O)c1cccc2cccnc12,-0.996
17,CC(C)n1nc2c(cc1=O)CN(Cc1nc(-c3ccoc3)no1)CC2,10.2
18,COc1ncc(CN2CCC3(CCNC(=O)CC3)CC2)cn1,-144
19,O=C(NCC1CCCO1)c1nc2c(s1)CCCN2Cc1ccccc1 (configuration not stated),1.84
20,Cc1cc(NC(=O)C(C)C)n(-c2nc(C)c(C)c(=O)[nH]2)n1,43.1
21,CS(=O)(=O)N1CCOCC12CCN(Cc1ccoc1)CC2,7.81
22,O=C1C(NS(=O)(=O)c2ccc(F)cc2F)CCN1Cc1ccccc1 (configuration not stated),-0.885
23,CC(C)C(NC(=O)NCC1(CO)CC1)c1nnc2n1CCC2 (configuration not stated),-6.11

row,Structure (SMILES),cytotoxicity at 10 µM [%]
1,COc1cccc(-c2n[nH]cc2CNCC2CCS(=O)(=O)C2)c1 (configuration not stated),-3.54
2,Cc1cnc(CN(C)C2CCN(CCCc3cnn(C)c3)C2)o1 (configuration not stated),2.61
3,CCN(Cc1ccncc1)S(C)(=O)=O,14.4
4,Cc1ccccc1-c1noc(CN2CCc3cncnc3C2)n1,-11.5
5,COc1ccc(C(C)NCc2ccc(OC)c(OC)c2OC)cc1F (configuration not stated),55.9
6,CN(C)S(=O)(=O)NCc1cccnc1Oc1ccc(F)cc1F,8.49
7,Cc1cc(-c2nnn(CCNS(C)(=O)=O)n2)ccc1F,-9.09
8,Nc1ccnc(N2C[C@H]3CC[C@@H](C2)N(CC2CCC2)C3=O)n1,-0.253
9,F[C@@H]1CN(CC2CC2)C[C@@H]1OCc1nc2ccccc2[nH]1,-1.34
10,NC(=O)C1CCN(S(=O)(=O)c2cnn(-c3ccccc3)c2)C1 (configuration not stated),7.68
11,COc1ccc(N2CCC(N(C)C(=O)C(C)SC)CC2)cc1 (configuration not stated),1.69
12,CC(C)N1CCOCC2(CN(Cc3ccco3)CCO2)C1 (configuration not stated),-7.53
13,Cc1noc(C)c1CN(C)C(=O)c1ccc(NC2CC2)nc1,-4.94
14,N#Cc1cccc(N2CCC3(CCC(=O)N(CC(N)=O)C3)CC2)n1,3.14
15,CCn1cc(S(=O)(=O)NC2(CN3CCOCC3)CCCCC2)c(C)n1,1.88
16,N#Cc1cc(Cn2cnc(C3CCC3)cc2=O)ccc1F,-0.908
17,COc1ccccc1CN1C[C@@H]2CN(C(C)=O)CCO[C@@H]2C1,-102
18,CCS(=O)(=O)CC(=O)Nc1c(C)cnn1Cc1cc(F)ccc1F,-4.96
19,CNC(=O)CN1CCCC12CCN(C(=O)c1ccc(F)cc1)CC2,5.03
20,CN(C)CC1COCCN1C(=O)c1ccccc1C(=O)c1ccccc1 (configuration not stated),1.12
21,NC(=O)C1CCN(C(=O)c2ccccc2OCc2ccccc2Cl)CC1,-9.4
22,O=C(CCn1cccn1)NCCOc1cccc(Cl)c1,-2.48
23,Cc1ccc(OCC2CCCN(C(=O)CN3CCOCC3)C2)cc1 (configuration not stated),-25.6

row,Structure (SMILES),cytotoxicity at 10 µM [%]
1,CNC(=O)c1cc(OC)c(OC)cc1N(C)S(C)(=O)=O,-5.58
2,CS(=O)(=O)NC(=O)c1nnn(-c2cccc(F)c2)c1C1CC1,-3.9
3,CC(C)C(NC(=O)c1ccccc1)C(=O)N1CCC2(CC1)OCCO2 (configuration not stated),5.44
4,N#Cc1ccc(F)c(CN2CCCC2Cn2cncn2)c1 (configuration not stated),8.21
5,CN(Cc1ccc2c(c1)OCO2)C(=O)NCCc1cnn(C)c1,-2.69
6,COc1ccc(N2CCN(C(=O)Cn3nc(C)c(Cl)c3C)CC2)cc1,1.58
7,CCNc1ncc(C(=O)N[C@H](C(N)=O)c2ccccc2)cn1,10.6
8,CN(C)C(CNCc1nc(-c2ccsc2)no1)c1cccc(F)c1 (configuration not stated),12.9
9,CC1CCc2nn(CCNC(=O)Cc3ccccc3F)c(=O)cc2C1 (configuration not stated),6.66
10,O=C(Nc1ccccc1)C1CN(Cc2cccs2)CC12CCOCC2 (configuration not stated),3.09
11,Cc1ccc(CN(C)C(=O)CN2CCCCC2Cn2cncn2)cc1 (configuration not stated),17.7
12,Cn1c(NC(=O)CNC(=O)C2CC2)nc2cc(Cl)ccc21,3.66
13,CC1CCN(C(=O)[C@@H]2C[C@@H]3CCN(Cc4nccs4)C[C@H]3O2)CC1,-107
14,COc1c[nH]c(C(=O)Nc2nc(C(C)(C)C)cs2)cc1=O,-49.6
15,c1coc(CN2CCC3(CC2)COCCN(CCN2CCCC2)C3)c1,-7.82
16,COc1ccc(CC(=O)N2CC[C@@H]3NC(=O)CC[C@@H]32)cc1,-1.89
17,Cn1ccc(NC(=O)CN2CCN(C3CCCC3)C(=O)C2)n1,4.31
18,O[C@@H]1CCN(c2ccc3c(Cl)ccnc3c2F)C1,2.12
19,Cc1cccc(C(=O)N2CCCC(Cc3cncc4ccccc34)C2)n1 (configuration not stated),-19
20,CCN(Cc1ccc2c(c1)OCO2)C(=O)NC(C)Cn1cccn1 (configuration not stated),-2.5
21,CCCn1cc(NC(=O)c2cccnc2O)ccc1=O,-13.1
22,CN(C)c1ncc(-c2c(-c3ccccc3)ncn2C(CO)C(=O)O)cn1 (configuration not stated),0.471
23,c1ccc(OCc2nnn3c2CN(c2ncccn2)CCC3)nc1,1.89

row,Structure (SMILES),cytotoxicity at 10 µM [%]
1,CCOCc1cnc2n1CCN(C(=O)c1ccoc1C)C2C (configuration not stated),-98.3
2,CCc1noc(CN2CCN(Cc3cccs3)CC2)n1,-5.06
3,Cc1cnn(C(C)C2CC2)c1NC(=O)c1ncccc1O (configuration not stated),7.4
4,CCn1cc(CN2CCC(c3[nH]ncc3S(C)(=O)=O)C2)cn1 (configuration not stated),-2.33
5,N#Cc1ncn(CC(=O)Nc2cc(Cl)ccc2F)n1,-2.75
6,Clc1ccccc1-c1cc(CNc2ncnc3c2CCNCC3)no1,24.6
7,O=C(NCc1ccc2c(c1)OCCO2)N1CCC(CO)CC1,-4.62
8,CCc1nc(CC(=O)N2CCOCC2c2ncon2)cs1 (configuration not stated),-2.58
9,O=C(CCC1CC1)N1CCC(n2cc(C3(O)CCCC3)nn2)CC1,9.4
10,Cc1nc2c(C(=O)O)cccc2n1-c1ccc(C(=O)N2CCCC2)o1,-2.36
11,Cc1c(NCC(C)(C)C)cccc1C(=O)N(C)Cc1ncnn1C,22.5
12,O=S(=O)(NCC1COc2ccccc2C1)N1CCCC1 (configuration not stated),-7.74
13,Cn1nccc1-c1cncc(C2CCCN(S(C)(=O)=O)C2)n1 (configuration not stated),6.62
14,COc1cc(F)c(NC(=O)N(C)CCNC(=O)N(C)C)cc1F,17.6
15,COC[C@@H]1CC[C@H]2[C@H](CCN2C(=O)c2ccncc2F)O1,-8.82
16,O=C(c1ccc(-c2ccc(O)nc2)s1)N1CCCCCC1,4.51
17,CC(C)c1nn(C)c(N(C)C)c1CNC(C)c1ccc2c(c1)OCO2 (configuration not stated),-4.49
18,Cc1cc(C)c2ncn(CC(C)(C)CO)c(=O)c2c1,15.4
19,CCCOc1ccc(CCC(=O)Nc2nonc2C)cc1,-7.24
20,Cc1ccc(-c2nc(CN3CCOCC3)no2)cc1N1CCNC1=O,-5.73
21,CC(C)c1nc2n(n1)CC(NCc1nnc(-c3ccco3)o1)CC2 (configuration not stated),-9.78
22,CCN(CC)CCCNc1nc(C)nc2c1CCN(C)C2,3.19
23,NC1CCc2c(ccc(=O)n2CC2CC2)C1 (configuration not stated),-4.37

row,Structure (SMILES),cytotoxicity at 10 µM [%]
1,O=C(NCc1cccnc1)[C@H]1CN2CCC1C[C@@H]2Cn1cc(CO)nn1 (some centres not stated),-0.843
2,CNC(=O)COC(=O)c1ccoc1CN1c2ccccc2CC1C (configuration not stated),0.165
3,O=c1ccc(-n2ccnc2)nn1CCNS(=O)(=O)c1ccc(Cl)s1,-1.36
4,Cc1cccc(C(C(=O)NCCCc2ccncc2)N(C)C)c1 (configuration not stated),-8.38
5,CCCC1(CO)CCCN(C(=O)CNC(C)=O)C1 (configuration not stated),3.43
6,CCn1ccnc1CN1CCN(CCc2ccncc2)CC1C (configuration not stated),-3.04
7,O=C(CCO)N1C[C@@H]2CC[C@H]1CN(C1Cc3ccccc3C1)C2,-0.608
8,Cc1cc(CNCc2c(C)nn(C)c2N2CCOCC2)no1,-8.11
9,Cc1nc(CN(C)C2CCN(Cc3cnc(C)s3)C2)no1 (configuration not stated),-4.8
10,CC(C)C(=O)NS(=O)(=O)c1ccc(C#N)cc1C(F)(F)F,-12.3
11,COc1ccc(-c2cc3nn(CC(N)=O)c(=O)n3c(C)n2)cc1,-5.29
12,O=C(c1cccc2cccnc12)N1CCCC(n2ccnc2)C1 (configuration not stated),-5.75
13,Cc1cc(CN2C[C@@H]3CCCO[C@@H]3[C@H](NS(C)(=O)=O)C2)no1,11.5
14,COC[C@@H]1CCC[C@]12CN(Cc1cccc(C)n1)CCO2,5.53
15,Cc1cc(C)n(CC(=O)N2CCC(NS(C)(=O)=O)CC2)n1,3.18
16,Cc1ncsc1C(=O)NC1CCN(CCC(=O)Nc2ccccc2)CC1,-1.39
17,Cc1ccc(CN2CCC3(CC2)CC(c2cccnc2)CO3)s1 (configuration not stated),-9.7
18,CCCN1CCC(N2CCC(Cn3cc(CC(C)O)nn3)CC2)CC1 (configuration not stated),-1.89
19,CN(Cc1cccc(F)c1)C(=O)CN1CCOC(Cn2cncn2)C1 (configuration not stated),-2.09
20,Cc1cc(C)c2cc(C(=O)N3CCN(Cc4ccco4)CC3)[nH]c2c1,-51.4
